# Screening results: PubChem, several laboratories
# Rows were chosen to be rich in hits. Some 7.4% of all compounds tested hit in one or more screens of this group.
# S1P1 ag pot – agonists and agonism potentiators of human S1P1 receptor; 56,000 compounds, 0.57% hits; activation, % at 9.5 µM; AID 449; S1P1 CRE-bla cells, forskolin, beta-lactamase FRET, potentiator mode; S1P1 agonist co-added at EC20, 2 nM; 100% = saturating reference agonist, 0% = basal;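 active = activation above a cutoff set at the mean activation of all tested compounds plus 3 SD, cut at about 54% in these data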;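 also: forskolin at 4 µM as EC80 and the EC20 agonist is SEW2871; 100% = SEW2871 at its EC100 plus forskolin at EC80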
# Jurkat tox 60K – cytotoxic compounds reducing Jurkat cell viability. Jurkat E6.1 viability, ATP luminescence, 48 h. inhibition, % at 4 µM. 56,000 compounds, 1.2% hits. AID 463;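 active = inhibition above the mean inhibition of all tested compounds plus 3 SD, cut at about 28% in these data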
# M1 antagonist – blocks the rat M1 muscarinic receptor response to acetylcholine. P08482. CHO-M1 cells, Fluo-4 calcium, ACh EC80 antagonist mode; active compounds read low. AID 628. B-score at 10 µM. 64,000 compounds, 3.4% hits;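 active = calcium fluorescence response, raw or row-and-column corrected B-score, differing from the plate sample mean either way at a set confidence level, mostly lower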
# Target sequence (P08482 whole entry, looked up): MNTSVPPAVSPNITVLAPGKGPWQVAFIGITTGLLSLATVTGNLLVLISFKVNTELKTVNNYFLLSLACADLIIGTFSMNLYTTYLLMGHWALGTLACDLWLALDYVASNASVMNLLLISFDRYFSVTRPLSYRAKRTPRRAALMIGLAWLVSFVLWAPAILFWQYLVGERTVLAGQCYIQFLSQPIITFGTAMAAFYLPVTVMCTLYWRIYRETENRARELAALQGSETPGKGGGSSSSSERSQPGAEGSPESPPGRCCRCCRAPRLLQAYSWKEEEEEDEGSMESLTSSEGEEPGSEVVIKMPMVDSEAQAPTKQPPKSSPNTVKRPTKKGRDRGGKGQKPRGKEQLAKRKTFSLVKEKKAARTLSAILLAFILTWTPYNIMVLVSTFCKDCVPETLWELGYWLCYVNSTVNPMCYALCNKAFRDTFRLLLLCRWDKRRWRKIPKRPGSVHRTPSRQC
# JNK3 inh – blocks human JNK3 kinase activity; P53779; purified JNK3 kinase activity, HTS; inhibition, % at 8 µM; 60,000 compounds, 0.61% hits; AID 746; in the data active = inhibition above about 17%;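 also: 0% = DMSO and 100% = reference inhibitor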
# S1P3 agonist – activates the human S1P3 receptor. Q99500. S1P3 NFAT-BLA reporter cells, agonism, FRET ratio; relative to 1 µM S1P, basal subtracted. activation, % at 4.5 µM. 60,000 compounds, 0.1% hits. AID 373;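 active = activation above the screen-wide mean plus 3 SD, cut at about 4.5% in these data, passing the limit was not always enough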
#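 Assay system: CHO cells stably expressing human S1P3, Gα16 and NFAT-β-lactamase reporter. Timing: overnight plating, 4 h compound 37 °C, 2 h substrate RT. Signal: β-lactamase FRET emission ratio 460/535 nm. Measure: percent activation versus median 1 µM S1P response, basal-subtracted, per plate. Repeats: primary screen single test, confirmation screen in triplicate.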
# M1 agonist – agonists of M1 muscarinic receptor; AID 626; 64,000 compounds, 3% hits; B-score at 10 µM; CHO-M1 cells, Fluo-4 calcium fluorescence, agonist mode; active compounds read high;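 active = fluorescence rise, raw or as B-score row- and column-corrected plate score, outside the 99.7% band of its plate's samples, either direction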
# M1 antag confirm – confirmation of rat M1 muscarinic receptor antagonists | shares compounds with M1 antagonist | CHO-M1 cells, Fluo-4 calcium, ACh EC80 antagonism; active compounds read low | calcium response (max-min fluorescence) at 10 µM | 1,700 compounds, 43% hits;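 active = calcium response below the same-plate mean of wells given acetylcholine alone at its 80%-effect dose, minus 3 SD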;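 also: raw fluorescence intensity difference in arbitrary instrument units and not normalized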
# mGluR4 antag – selectivity test for M1 antagonists: human mGluR4 receptor; AID 678; fluorescence response (max-min) at 10 µM; CHO-mGluR4 calcium flux, Fluo-4 fluorescence, glutamate EC80; active compounds read low; shares compounds with M1 antagonist; 1,700 compounds, 0.9% hits;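 active = fluorescence response below the plate's average for near-maximal glutamate wells, less 3 SD of those wells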;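 also: raw unnormalized fluorescence span taken in the window right after glutamate addition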
# Active calls of the source: *; / = no result shown.
SMILES,S1P1 ag pot,Jurkat tox 60K,M1 antagonist,JNK3 inh,S1P3 agonist,M1 agonist,M1 antag confirm,mGluR4 antag
Cc1cccc(CS(=O)(=O)Cc2ccc(C(=O)NCc3cccnc3)o2)c1,2,8,-18*,3,0,-0.008,625,245
Cc1[nH]n(C(N)=S)c(=O)c1C(c1ccccc1)C(C#N)C#N (stereo not drawn),2,2,0.29,-4,-2,0.67,/,/
Cc1ccc(-c2nnc(N3CCOCC3)c3ccccc23)cc1S(=O)(=O)NCC1CCCO1 (stereo not drawn),-39,5,-0.24,-6,-1,1.3,/,/
O=C(c1oc(=O)c2ccccc2c1-c1ccccc1)N1CCN(C2CCCCC2)CC1,-11,3,-6.6*,-1,0,1.1,349*,209
CCOC(=O)c1sc2nc(NC(=O)c3cccs3)sc2c1C,-13,-4,-2.3,2,-1,-0.5,/,/
CC1(C)OC(=O)C2(Cc3ccccc3N3CCCCC32)C(=O)O1 (stereo not drawn),-9,-2,1,-3,0,-0.06,/,/
Cc1noc(C)c1C(=O)N1CCN(C(=O)c2sc3cc(Cl)ccc3c2Cl)CC1,20,-5,-4*,2,0,-0.24,659,229
COc1ccc(CNC(=O)CSc2nnnn2-c2ccccc2)cc1,-13,5,-4.8*,-11,-1,0.15,655,249
O=C(C1CCCN1C(=O)c1cccs1)N1CCc2ccccc21 (stereo not drawn),10,1,0.0007,1,0,-0.33,/,/
O=C(CCn1c(=O)sc2ccccc21)NCCN1CCOCC1,-22,-4,-0.11,0,1,-0.74,/,/
CN(CCO)C(=O)c1cccc2c1-c1ccccc1C2=O,-1,0,-0.47,-1,-1,-0.0036,/,/
CCn1cc(C(=O)NCc2ccco2)c(=O)c2cc(S(=O)(=O)N3CCCCCC3)ccc21,23,23,0.61,1,-1,0.51,/,/
CCOC(=O)c1c(C)[nH]c(C(=O)OCC(=O)Nc2cc(C)ccc2OC)c1C,-7,5,0.58,7,-1,-0.46,/,/
O=C(c1ccco1)N1CCN(CC(O)COc2ccc3oc4ccccc4c3c2)CC1 (stereo not drawn),8,4,-2.2,-3,0,2.1,/,/
COc1ccc(-c2cc(C(F)(F)F)nc(SCCC(=O)N3CCN4CCCC4C3)n2)cc1 (stereo not drawn),5,1,-3.4*,4,-1,0.066,310*,248
O=C1c2ccccc2C(O)N1Cc1ccco1 (stereo not drawn),20,13,0.6,-2,23,-0.0021,/,/
CCn1c(CNc2ccccc2Cl)nnc1SCC(=O)NCc1ccccc1,-14,4,-3*,0,0,0.34,465*,239
CC1=CC(C)(C)N=C(Nc2ccc(C)cc2)S1,-3,3,-5*,0,0,-0.13,275*,218
CC(C)(C)NC(=O)Cn1c(=O)oc2cc(S(=O)(=O)N3CCc4ccccc43)ccc21,0,8,-2.4*,-6,-1,-0.089,588,245
COc1cc(C2C(C#N)=C(N)Oc3n[nH]c(C)c32)cc2c1OCO2 (stereo not drawn),28,1,-4.8*,-6,-1,0.094,642,228
COC(=O)c1ccc2c(=O)n(Cc3ccc4c(c3)OCO4)c(SCC(=O)N3CCCC3)nc2c1,/,/,0.16,/,/,-1.7,/,/
Cc1nc(NCc2ccco2)c2c3c(sc2n1)CCC3,-21,36*,-1.9*,6,-2,0.12,621,268
COc1ccccc1C(=O)NC(C)C(c1cccs1)N1CCOCC1 (stereo not drawn),14,-5,-3.5*,0,0,-0.29,656,249
Cn1c(N)c(C(=O)COC(=O)C2(c3cccc(F)c3)CCCC2)c(=O)n(C)c1=O,-6,-3,-2.8*,-4,-2,-0.45,630,208
COC(=O)c1[nH]c2ccc(F)cc2c1NC(=O)CCN1CCN(Cc2ccc3c(c2)OCO3)CC1,6,-2,-7.6*,4,-2,0.65,125*,204
SMILES,S1P1 ag pot,Jurkat tox 60K,M1 antagonist,JNK3 inh,S1P3 agonist,M1 agonist,M1 antag confirm,mGluR4 antag
Cc1ccc(S(=O)(=O)NC(CC(=O)N2CCc3ccccc32)c2ccco2)cc1 (stereo not drawn),-14,0,-4.4*,6,0,0.35,484,189
CCn1c(=NC(=O)c2ccc(S(=O)(=O)N3CCOCC3)cc2)sc2cccc(OC)c21,6,5,-1.8*,0,-1,1.1,588,237
Cc1ccc(-n2c(SCC3CCCCO3)nnc2-c2ccco2)cc1 (stereo not drawn),/,2,0.35,1,0,0.73,/,/
CCOC(=O)Cn1c(=O)oc2cc(S(=O)(=O)N3CCc4ccccc43)ccc21,14,4,-3.7*,-11,-1,-2.3,533,230
CSC1=NCCN1C(=O)c1c(F)cccc1F,-19,-2,-3.1*,3,0,0.55,641,250
COc1ccc(CCNC(=O)CN2CCN(c3cccc(Cl)c3)CC2)cc1OC,15,1,0.73,-3,0,-0.49,/,/
COc1cc2c(=O)n(Cc3ccccc3)c(=O)n(CC(=O)C(C)(C)C)c2cc1OC,/,/,-2.1*,/,/,0.37,450,210
C=CCSc1nnc2c(n1)OC(c1cccnc1)N(C(C)=O)c1ccccc1-2 (stereo not drawn),10,-6,-4.2*,-3,-1,-0.53,373*,224
COCCn1c(SCc2cccnc2)nnc1-c1ccco1,-3,-8,-3*,-5,-1,0.00022,664,234
COC(=O)C1=C(C)Nc2ncnn2C1c1ccc(OCc2ccccc2)cc1 (stereo not drawn),-8,0,-0.17,2,-2,0.25,/,/
CCCc1cc(=O)oc2cc(C)cc(OC(=O)c3ccco3)c12,-10,-5,-2.9*,7,1,-0.29,551,205
CCOc1ccc(-c2[nH]ncc2Oc2ccccc2OC)c(O)c1,-4,-2,0.018,-6,0,1.6,/,/
COC(=O)c1ccccc1NC(=O)N1CCN(C/C=C/c2ccccc2)CC1,-10,-7,-4.1*,-1,-1,0.12,507,238
CCOC(=O)c1ccc2c(c1)nc(COc1ccccc1C#N)n2CC,4,0,0.065,10,0,-0.56,/,/
Cc1nn(-c2ccccc2)c(Oc2ccc(F)cc2)c1/C=N/n1cnnc1,-14,4,0.13,-7,0,0.43,/,/
COc1ccc(C2(O)CCN(CCCCOc3ccccc3)CC2)cc1,2,-3,-2.6*,4,0,-0.46,477*,242
Cn1c(SCC(=O)N2c3ccccc3Sc3ccc(Cl)cc32)nnc1-c1ccco1,-23,7,-0.43,3,-1,-0.46,/,/
CCOC(=O)CC(Nc1nc(N2CCOCC2)nc(N2CCOCC2)n1)c1ccccc1Cl (stereo not drawn),-5,4,-12*,2,-1,-0.05,366*,242
